Data reported in ChEMBL document CHEMBL2390889, “Synthesis and anticancer activity of acyl thioureas bearing pyrazole moiety” (2013).

Legend:
Format in all cases: functional
[1] = test system: Jurkat; assay: Anticancer activity against human Jurkat cells assessed as viable cells at 10^-5 M after 24 hrs by XTT assay relative to control; details: read-out: Activity
Outline: (§1)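 DLD-1, HepG2 and Jurkat cells were grown in low-glucose DMEM with 10% FBS, 1% L-glutamine, 100 IU/mL penicillin and streptomycin at 37 °C under 5% CO2. They were seeded at 10 × 10^4 cells/well and treated with a 10-fold dilution series from 10^-4 to 10^-8 M for 24 or 48 h. XTT was then added, absorbance read at 450 nm after 4 h, and viability expressed as % of untreated control (set to 100%).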

[2] = test system: DLD-1; assay: Anticancer activity against human DLD1 cells assessed as viable cells at 10^-5 M after 24 hrs by XTT assay relative to control; details: DLD-1, 24 h, read-out: Activity; outline: as §1
[3] = test system: HepG2; assay: Anticancer activity against human HepG2 cells assessed as viable cells at 10^-5 M after 24 hrs by XTT assay relative to control; details: HepG2, 24 h, read-out: Activity; outline: as §1
[4] = test system: Jurkat; assay: Anticancer activity against human Jurkat cells assessed as viable cells at 10^-4 M after 48 hrs by XTT assay relative to control; details: read-out: Activity; outline: as §1
[5] = test system: HepG2; assay: Anticancer activity against human HepG2 cells assessed as viable cells at 10^-4 M after 24 hrs by XTT assay relative to control; details: HepG2, 24 h, read-out: Activity; outline: as §1
[6] = test system: HepG2; assay: Anticancer activity against human HepG2 cells assessed as viable cells at 10^-4 M after 48 hrs by XTT assay relative to control; details: HepG2, 48 h, read-out: Activity; outline: as §1
[7] = test system: Jurkat; assay: Anticancer activity against human Jurkat cells assessed as viable cells at 10^-5 M after 48 hrs by XTT assay relative to control; details: read-out: Activity; outline: as §1
[8] = test system: HepG2; assay: Anticancer activity against human HepG2 cells assessed as viable cells at 10^-5 M after 48 hrs by XTT assay relative to control; details: HepG2, 48 h, read-out: Activity; outline: as §1
[9] = test system: Jurkat; assay: Anticancer activity against human Jurkat cells assessed as viable cells at 10^-4 M after 24 hrs by XTT assay relative to control; details: read-out: Activity; outline: as §1
[10] = test system: DLD-1; assay: Anticancer activity against human DLD1 cells assessed as viable cells at 10^-4 M after 24 hrs by XTT assay relative to control; details: DLD-1, 24 h, read-out: Activity; outline: as §1
[11] = test system: DLD-1; assay: Anticancer activity against human DLD1 cells assessed as viable cells at 10^-4 M after 48 hrs by XTT assay relative to control; details: DLD-1, 48 h, read-out: Activity; outline: as §1
[12] = test system: DLD-1; assay: Anticancer activity against human DLD1 cells assessed as viable cells at 10^-5 M after 48 hrs by XTT assay relative to control; details: DLD-1, 48 h, read-out: Activity; outline: as §1

Row | Structure (SMILES) | viability at 10 µM [1] [%] | viability at 10 µM [2] [%] | viability at 10 µM [3] [%] | viability at 100 µM [4] [%] | viability at 100 µM [5] [%] | viability at 100 µM [6] [%] | viability at 10 µM [7] [%] | viability at 10 µM [8] [%] | viability at 100 µM [9] [%] | viability at 100 µM [10] [%] | viability at 100 µM [11] [%] | viability at 10 µM [12] [%]
1 | Cc1ccc(NC(=S)NC(=O)c2nn(-c3ccccc3)c(-c3ccccc3)c2C(=O)c2ccccc2)cc1 | 50.3 | 65.1 | 51.6 | 12.5 | 49.2 | 25.9 | 14.2 | 27.7 | 30 | 57.1 | 40.2 | 48.5
2 | Cc1ccccc1NC(=S)NC(=O)c1nn(-c2ccccc2)c(-c2ccccc2)c1C(=O)c1ccccc1 | 100 | 63.2 | 33.3 | 76.6 | 29.1 | 20.8 | 51.2 | 22.8 | 100 | 55.3 | 41.3 | 45.6
3 | COc1ccc(NC(=S)NC(=O)c2nn(-c3ccccc3)c(-c3ccccc3)c2C(=O)c2ccccc2)cc1 | 37.8 | 80.5 | 42 | 8.98 | 36.5 | 22.6 | 87.5 | 27.9 | 31.1 | 71.2 | 62.1 | 68.2
4 | O=C(NC(=S)Nc1ccc(F)cc1)c1nn(-c2ccccc2)c(-c2ccccc2)c1C(=O)c1ccccc1 | 100 | 75.1 | 54.2 | 67.6 | 50.1 | 23.6 | 47.8 | 30.1 | 100 | 62.5 | 51.5 | 60.2
5 | O=C(NC(=S)Nc1ccc(Cl)cc1)c1nn(-c2ccccc2)c(-c2ccccc2)c1C(=O)c1ccccc1 | 56.3 | 73.3 | 53.7 | 24.2 | 49.5 | 24.8 | 90 | 24.9 | 57.3 | 60.5 | 49.2 | 55.2
6 | O=C(NC(=S)Nc1ccc(Br)cc1)c1nn(-c2ccccc2)c(-c2ccccc2)c1C(=O)c1ccccc1 | 100 | 78.1 | 51.5 | 40.1 | 55.2 | 27.2 | 87.5 | 27.8 | 78.1 | 65.2 | 50.1 | 62.5
7 | O=C(NC(=S)Nc1cccc2ccccc12)c1nn(-c2ccccc2)c(-c2ccccc2)c1C(=O)c1ccccc1 | 46 | 82.2 | 85.5 | 8.24 | 78.7 | 49.9 | 14.5 | 51.2 | 36.4 | 74.2 | 70.6 | 75.5
8 | NC(=O)c1ccc(NC(=S)NC(=O)c2nn(-c3ccccc3)c(-c3ccccc3)c2C(=O)c2ccccc2)cc1 | 100 | 100 | 44.2 | 39.2 | 38.1 | 22.9 | 66.3 | 27.3 | 100 | 100 | 96.6 | 95.2
9 | O=C(NC(=S)NCc1ccccc1)c1nn(-c2ccccc2)c(-c2ccccc2)c1C(=O)c1ccccc1 | 34.7 | 75.2 | 56.4 | 17.9 | 49.2 | 39.8 | 23.1 | 40.6 | 36.6 | 64.2 | 55.9 | 65.5
10 | O=C(NC(=S)Nc1ncccn1)c1nn(-c2ccccc2)c(-c2ccccc2)c1C(=O)c1ccccc1 | 100 | 88.5 | 51.1 | 23.4 | 44.3 | 28.8 | 28 | 31.2 | 86.2 | 80.4 | 75.5 | 81.4
11 | O=C(NC(=S)Nc1ccccc1)c1nn(-c2ccccc2)c(-c2ccccc2)c1C(=O)c1ccccc1 | 30 | 75.5 | 42.1 | 6 | 38.2 | 21.8 | 67.6 | 23.7 | 23.3 | 71.3 | 60.6 | 55.4
